According to ChEMBL document CHEMBL4184197 (Bioorg Med Chem, 2018):

Columns and labels:
[1] = target: Voltage-gated inwardly rectifying potassium channel KCNH2 (Homo sapiens, UniProt Q12809); assay: Displacement of [3H]-astemizole from human ERG up to 10 uM
Summary of the method: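 hERG channel binding assay run by a contract lab; compound tested up to 10 μM.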

[2] = system: Salmonella typhimurium; assay: Mutagenicity in Salmonella typhimurium TA98 in presence of rat liver S9 fraction by Ames test; format: toxicity, organism-based; settings: salmonella enterica subsp. enterica serovar typhimurium
[3] = system: Salmonella typhimurium; assay: Mutagenicity in Salmonella typhimurium TA1535 in presence of rat liver S9 fraction by Ames test; format: toxicity, organism-based; settings: salmonella enterica subsp. enterica serovar typhimurium
[4] = system: Salmonella typhimurium; assay: Mutagenicity in Salmonella typhimurium TA1535 in absence of rat liver S9 fraction by Ames test; format: toxicity, organism-based; settings: salmonella enterica subsp. enterica serovar typhimurium
[5] = system: CHO-K1; assay: Genotoxicity in CHOK1 cells in presence of rat liver S9 fraction by fluorescence imaging based micronucleus assay; format: toxicity, cell-based, Cricetulus griseus; settings: chinese hamster
[6] = target: Adrenergic receptor alpha-1 (Rattus norvegicus) (UniProt P15823+P23944+P43140); assay: Binding affinity to rat alpha1 receptor at 10 uM after 60 mins by scintillation counting analysis relative to control; format: protein assay
[7] = target: Type-2 angiotensin II receptor (Homo sapiens) (UniProt P50052); assay: Binding affinity to recombinant human AT2 receptor at 10 uM after 240 mins by scintillation counting analysis relative to control
[8] = target: Translocator protein (Homo sapiens) (UniProt P30536); assay: Binding affinity to peripheral-type benzodiazepine receptor (unknown origin) at 10 uM relative to control
[9] = species on record: Homo sapiens; assay: Binding affinity to bombesin receptor (unknown origin) at 10 uM relative to control
[10] = target: Calcitonin gene-related peptide type 1 receptor (Homo sapiens) (UniProt Q16602); assay: Binding affinity to recombinant human CGRP at 10 uM after 90 mins by scintillation counting analysis relative to control
[11] = target: D(1A) dopamine receptor (Homo sapiens) (UniProt P21728); assay: Binding affinity to recombinant human dopamine receptor D1 at 10 uM after 60 mins by scintillation counting analysis relative to control
[12] = target: D(3) dopamine receptor (Homo sapiens) (UniProt P35462); assay: Binding affinity to recombinant human dopamine receptor D3 at 10 uM after 60 mins by scintillation counting analysis relative to control
[13] = target: D(1B) dopamine receptor (Homo sapiens) (UniProt P21918); assay: Binding affinity to recombinant human dopamine receptor D5 at 10 uM after 60 mins by scintillation counting analysis relative to control
[14] = species on record: Rattus norvegicus; assay: Binding affinity to rat GABA receptor at 10 uM after 30 mins by scintillation counting analysis relative to control
[15] = target: Galanin receptor type 1 (Homo sapiens) (UniProt P47211); assay: Binding affinity to recombinant human GAL1 receptor at 10 uM after 120 mins by scintillation counting analysis relative to control
[16] = target: Substance-K receptor (Homo sapiens) (UniProt P21452); assay: Binding affinity to recombinant human NK2 receptor at 10 uM after 60 mins by scintillation counting analysis relative to control
[17] = target: Neuropeptide Y receptor type 1 (Homo sapiens) (UniProt P25929); assay: Binding affinity to human Y1 receptor at 10 uM after 120 mins by scintillation counting analysis relative to control
[18] = target: Neuropeptide Y receptor type 2 (Homo sapiens) (UniProt P49146); assay: Binding affinity to human Y2 receptor at 10 uM after 60 mins by scintillation counting analysis relative to control
[19] = target: Mu-type opioid receptor (Homo sapiens) (UniProt P35372); assay: Binding affinity to recombinant human mu opioid receptor at 10 uM after 120 mins by scintillation counting analysis relative to control
[20] = target: Prostaglandin E2 receptor EP2 subtype (Homo sapiens) (UniProt P43116); assay: Binding affinity to recombinant human EP2 receptor at 10 uM after 120 mins by scintillation counting analysis relative to control
[21] = species on record: Homo sapiens; assay: Binding affinity to P2X receptor (unknown origin) at 10 uM relative to control
[22] = target: 5-hydroxytryptamine receptor 7 (Homo sapiens) (UniProt P34969); assay: Binding affinity to recombinant human 5-HT7 receptor at 10 uM after 120 mins by scintillation counting analysis relative to control
[23] = target: Estrogen receptor (Homo sapiens) (UniProt P03372); assay: Binding affinity to human ER at 10 uM after 1200 mins by scintillation counting analysis relative to control
[24] = target: Vasoactive intestinal polypeptide receptor 1 (Homo sapiens) (UniProt P32241); assay: Binding affinity to recombinant human VPAC1 receptor at 10 uM after 60 mins by scintillation counting analysis relative to control
[25] = target: Vasopressin V1a receptor (Homo sapiens) (UniProt P37288); assay: Binding affinity to recombinant human V1A receptor at 10 uM after 60 mins by scintillation counting analysis relative to control
[26] = system: Voltage-gated potassium channel; assay: Binding affinity to voltage-gated potassium channel (unknown origin) at 10 uM relative to control; format: protein assay; settings: human
[27] = species on record: Homo sapiens; assay: Binding affinity to sodium channel (unknown origin) at 10 uM relative to control
[28] = target: Sodium-dependent noradrenaline transporter (Homo sapiens) (UniProt P23975); assay: Binding affinity to norepinephrine transporter (unknown origin) at 10 uM relative to control
[29] = target: Sodium-dependent dopamine transporter (Homo sapiens) (UniProt Q01959); assay: Binding affinity to dopamine transporter (unknown origin) at 10 uM relative to control
[30] = target: Secretory phospholipase A2 receptor (Homo sapiens) (UniProt Q13018); assay: Binding affinity to recombinant human sPLA2 receptor at 10 uM after 20 mins by spectrophotometric analysis relative to control
[31] = target: Polyunsaturated fatty acid 5-lipoxygenase (Homo sapiens) (UniProt P09917); assay: Binding affinity to recombinant human 5-LOX at 10 uM after 90 mins by fluorescence assay relative to control
[32] = target: Nitric oxide synthase, inducible (Mus musculus) (UniProt P29477); assay: Binding affinity to recombinant mouse iNOS at 10 uM after 120 mins by spectrophotometric analysis relative to control
[33] = target: Angiotensin-converting enzyme 2 (Homo sapiens) (UniProt Q9BYF1); assay: Binding affinity to recombinant human ACE-2 at 10 uM after 20 mins by fluorescence assay relative to control
[34] = target: Caspase-3 (Homo sapiens) (UniProt P42574); assay: Binding affinity to recombinant human caspase 3 at 10 uM after 60 mins by fluorescence assay relative to control
[35] = target: Procathepsin L (Homo sapiens) (UniProt P07711); assay: Binding affinity to human cathepsin L at 10 uM after 30 mins by fluorescence assay relative to control
[36] = target: Tyrosine-protein phosphatase non-receptor type 1 (Homo sapiens) (UniProt P18031); assay: Binding affinity to recombinant human phosphatase 1B at 10 uM after 30 mins by fluorescence assay relative to control
[37] = target: Histone deacetylase 11 (Homo sapiens) (UniProt Q96DB2); assay: Binding affinity to recombinant human HDAC11 at 10 uM after 30 mins by fluorescence analysis relative to control
[38] = target: NAD-dependent protein deacetylase sirtuin-1 (Homo sapiens) (UniProt Q96EB6); assay: Binding affinity to surtuin-1 (unknown origin) at 10 uM by relative to control
NAD-dependent protein deacetylase sirtuin-1 (Homo sapiens), sequence (Q96EB6 whole entry): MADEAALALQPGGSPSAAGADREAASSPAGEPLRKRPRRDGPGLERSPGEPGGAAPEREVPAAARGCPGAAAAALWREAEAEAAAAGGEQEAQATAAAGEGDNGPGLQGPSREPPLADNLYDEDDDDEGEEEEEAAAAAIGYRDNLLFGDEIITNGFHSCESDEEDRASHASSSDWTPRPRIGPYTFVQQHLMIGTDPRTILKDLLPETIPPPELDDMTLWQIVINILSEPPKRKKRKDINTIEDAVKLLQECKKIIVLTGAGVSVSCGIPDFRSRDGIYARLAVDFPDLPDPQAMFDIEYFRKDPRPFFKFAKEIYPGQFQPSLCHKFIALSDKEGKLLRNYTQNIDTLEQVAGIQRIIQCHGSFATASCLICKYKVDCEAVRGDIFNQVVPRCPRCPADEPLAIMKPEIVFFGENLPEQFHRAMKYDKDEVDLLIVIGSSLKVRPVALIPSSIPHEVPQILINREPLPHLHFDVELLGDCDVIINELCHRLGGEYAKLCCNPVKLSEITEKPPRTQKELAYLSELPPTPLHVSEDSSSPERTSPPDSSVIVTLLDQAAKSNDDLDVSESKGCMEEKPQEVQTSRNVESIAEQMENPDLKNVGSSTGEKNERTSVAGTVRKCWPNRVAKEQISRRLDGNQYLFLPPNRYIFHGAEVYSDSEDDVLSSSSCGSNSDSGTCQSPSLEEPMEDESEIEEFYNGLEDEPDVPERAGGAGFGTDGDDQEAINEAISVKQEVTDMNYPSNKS

Prostaglandin E2 receptor EP2 subtype (Homo sapiens), sequence (P43116 whole entry): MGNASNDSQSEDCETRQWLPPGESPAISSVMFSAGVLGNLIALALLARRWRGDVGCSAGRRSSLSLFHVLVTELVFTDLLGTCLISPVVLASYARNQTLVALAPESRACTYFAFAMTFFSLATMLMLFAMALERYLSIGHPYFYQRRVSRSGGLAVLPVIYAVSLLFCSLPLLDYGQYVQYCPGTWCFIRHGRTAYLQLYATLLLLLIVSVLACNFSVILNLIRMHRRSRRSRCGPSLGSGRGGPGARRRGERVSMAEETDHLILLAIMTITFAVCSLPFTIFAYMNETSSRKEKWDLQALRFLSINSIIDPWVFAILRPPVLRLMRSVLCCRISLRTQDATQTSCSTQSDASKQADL
Tyrosine-protein phosphatase non-receptor type 1 (Homo sapiens), sequence (P18031 whole entry): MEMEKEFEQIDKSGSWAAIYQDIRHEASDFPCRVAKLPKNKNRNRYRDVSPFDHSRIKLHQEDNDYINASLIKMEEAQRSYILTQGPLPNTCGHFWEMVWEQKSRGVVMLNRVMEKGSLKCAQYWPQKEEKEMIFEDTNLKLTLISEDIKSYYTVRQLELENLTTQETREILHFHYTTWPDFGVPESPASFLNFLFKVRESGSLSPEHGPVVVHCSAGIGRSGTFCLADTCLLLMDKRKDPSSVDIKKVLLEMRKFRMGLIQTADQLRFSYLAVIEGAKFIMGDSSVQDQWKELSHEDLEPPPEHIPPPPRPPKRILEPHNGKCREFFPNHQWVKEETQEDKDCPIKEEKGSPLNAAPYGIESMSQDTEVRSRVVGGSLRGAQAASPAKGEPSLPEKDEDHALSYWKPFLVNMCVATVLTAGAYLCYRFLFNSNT
Neuropeptide Y receptor type 2 (Homo sapiens), sequence (P49146 whole entry): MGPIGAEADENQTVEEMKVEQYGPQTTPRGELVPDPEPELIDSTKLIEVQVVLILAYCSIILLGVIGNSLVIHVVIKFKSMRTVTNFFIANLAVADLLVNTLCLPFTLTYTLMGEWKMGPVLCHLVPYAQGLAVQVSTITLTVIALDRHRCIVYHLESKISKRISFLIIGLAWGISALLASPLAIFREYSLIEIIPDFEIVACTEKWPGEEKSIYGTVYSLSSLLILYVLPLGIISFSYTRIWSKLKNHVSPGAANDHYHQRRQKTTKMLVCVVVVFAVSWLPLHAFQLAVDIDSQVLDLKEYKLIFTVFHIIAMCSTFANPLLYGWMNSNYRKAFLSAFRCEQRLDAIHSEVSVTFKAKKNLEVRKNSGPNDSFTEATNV
Histone deacetylase 11 (Homo sapiens), sequence (Q96DB2 whole entry): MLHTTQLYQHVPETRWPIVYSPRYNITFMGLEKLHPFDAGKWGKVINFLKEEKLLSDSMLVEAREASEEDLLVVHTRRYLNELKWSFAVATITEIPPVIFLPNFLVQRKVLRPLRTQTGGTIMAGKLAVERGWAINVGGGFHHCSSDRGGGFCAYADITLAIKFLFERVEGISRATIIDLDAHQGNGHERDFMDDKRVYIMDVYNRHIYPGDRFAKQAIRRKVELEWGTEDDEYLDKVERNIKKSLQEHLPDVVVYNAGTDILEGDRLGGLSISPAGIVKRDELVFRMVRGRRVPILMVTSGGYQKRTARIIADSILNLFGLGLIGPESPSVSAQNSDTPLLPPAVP
Polyunsaturated fatty acid 5-lipoxygenase (Homo sapiens), sequence (P09917 whole entry): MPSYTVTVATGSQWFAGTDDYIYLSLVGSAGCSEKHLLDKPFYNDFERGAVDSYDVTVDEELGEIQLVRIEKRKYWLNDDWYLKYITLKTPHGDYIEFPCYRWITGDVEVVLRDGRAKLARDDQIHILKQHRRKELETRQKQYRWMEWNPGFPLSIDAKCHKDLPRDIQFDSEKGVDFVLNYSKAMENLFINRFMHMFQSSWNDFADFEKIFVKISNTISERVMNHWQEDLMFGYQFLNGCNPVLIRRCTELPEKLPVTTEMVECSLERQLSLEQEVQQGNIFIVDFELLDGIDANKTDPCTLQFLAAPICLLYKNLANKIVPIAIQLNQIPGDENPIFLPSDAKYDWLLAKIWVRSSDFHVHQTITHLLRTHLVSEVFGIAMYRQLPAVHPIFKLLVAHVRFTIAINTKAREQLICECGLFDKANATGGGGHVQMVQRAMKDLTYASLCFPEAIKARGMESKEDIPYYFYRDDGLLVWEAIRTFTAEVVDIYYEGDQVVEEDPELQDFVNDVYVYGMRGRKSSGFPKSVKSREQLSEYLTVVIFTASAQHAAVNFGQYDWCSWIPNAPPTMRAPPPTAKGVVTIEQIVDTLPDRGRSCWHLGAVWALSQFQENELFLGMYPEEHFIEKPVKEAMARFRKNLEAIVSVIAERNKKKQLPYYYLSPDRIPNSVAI
D(3) dopamine receptor (Homo sapiens), sequence (P35462 whole entry): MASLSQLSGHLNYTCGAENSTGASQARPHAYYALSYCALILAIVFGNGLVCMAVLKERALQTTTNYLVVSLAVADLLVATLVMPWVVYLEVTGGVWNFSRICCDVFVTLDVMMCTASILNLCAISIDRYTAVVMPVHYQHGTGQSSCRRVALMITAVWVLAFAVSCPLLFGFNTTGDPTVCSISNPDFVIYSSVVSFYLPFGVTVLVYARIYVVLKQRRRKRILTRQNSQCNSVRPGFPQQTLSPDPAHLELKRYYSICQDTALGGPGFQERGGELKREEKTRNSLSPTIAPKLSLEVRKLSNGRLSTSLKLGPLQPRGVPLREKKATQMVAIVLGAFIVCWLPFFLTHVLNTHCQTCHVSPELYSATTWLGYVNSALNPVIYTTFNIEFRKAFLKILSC
Mu-type opioid receptor (Homo sapiens), sequence (P35372 whole entry): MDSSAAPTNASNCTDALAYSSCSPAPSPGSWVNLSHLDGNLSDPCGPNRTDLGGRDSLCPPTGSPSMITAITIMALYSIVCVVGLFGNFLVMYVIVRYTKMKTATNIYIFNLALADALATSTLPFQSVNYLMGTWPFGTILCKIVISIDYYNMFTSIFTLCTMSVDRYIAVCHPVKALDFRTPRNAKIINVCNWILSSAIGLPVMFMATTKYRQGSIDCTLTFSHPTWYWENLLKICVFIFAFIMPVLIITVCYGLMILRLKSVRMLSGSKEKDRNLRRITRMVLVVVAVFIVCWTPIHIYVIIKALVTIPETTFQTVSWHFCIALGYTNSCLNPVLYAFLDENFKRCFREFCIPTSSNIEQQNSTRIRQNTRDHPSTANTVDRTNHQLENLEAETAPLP
Vasopressin V1a receptor (Homo sapiens), sequence (P37288 whole entry, looked up): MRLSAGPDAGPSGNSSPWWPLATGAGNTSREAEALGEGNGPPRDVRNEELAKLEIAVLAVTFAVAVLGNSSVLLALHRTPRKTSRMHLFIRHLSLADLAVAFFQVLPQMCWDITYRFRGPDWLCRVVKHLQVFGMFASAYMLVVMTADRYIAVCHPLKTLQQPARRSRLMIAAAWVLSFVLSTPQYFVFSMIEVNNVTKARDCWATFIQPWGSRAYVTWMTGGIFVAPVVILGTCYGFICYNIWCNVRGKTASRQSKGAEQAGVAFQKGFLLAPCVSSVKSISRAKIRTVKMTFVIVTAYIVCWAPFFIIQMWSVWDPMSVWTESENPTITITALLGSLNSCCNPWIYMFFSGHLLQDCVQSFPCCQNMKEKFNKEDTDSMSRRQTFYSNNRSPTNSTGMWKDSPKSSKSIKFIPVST
Galanin receptor type 1 (Homo sapiens), sequence (P47211 whole entry): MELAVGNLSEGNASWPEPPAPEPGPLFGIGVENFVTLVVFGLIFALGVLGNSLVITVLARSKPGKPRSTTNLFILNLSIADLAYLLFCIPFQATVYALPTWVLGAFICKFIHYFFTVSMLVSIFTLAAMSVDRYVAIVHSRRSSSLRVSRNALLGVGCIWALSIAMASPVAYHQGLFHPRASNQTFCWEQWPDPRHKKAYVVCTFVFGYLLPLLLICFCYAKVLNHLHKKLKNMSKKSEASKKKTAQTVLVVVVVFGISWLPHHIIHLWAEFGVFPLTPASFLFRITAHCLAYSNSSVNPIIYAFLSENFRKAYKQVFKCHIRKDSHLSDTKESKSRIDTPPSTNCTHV
Procathepsin L (Homo sapiens), sequence (P07711 114-333 limits assumed): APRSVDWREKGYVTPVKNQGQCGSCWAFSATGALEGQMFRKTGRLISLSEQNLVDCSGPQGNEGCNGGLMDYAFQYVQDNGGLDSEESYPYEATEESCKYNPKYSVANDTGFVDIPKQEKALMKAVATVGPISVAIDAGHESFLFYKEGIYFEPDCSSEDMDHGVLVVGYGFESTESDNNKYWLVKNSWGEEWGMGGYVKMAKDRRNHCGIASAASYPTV
Translocator protein (Homo sapiens), sequence (P30536 whole entry): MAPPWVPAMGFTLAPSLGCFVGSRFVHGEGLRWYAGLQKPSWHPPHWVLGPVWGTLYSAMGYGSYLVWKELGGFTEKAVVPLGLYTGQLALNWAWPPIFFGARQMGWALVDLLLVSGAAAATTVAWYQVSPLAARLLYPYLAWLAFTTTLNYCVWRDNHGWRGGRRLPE

CCOc1c(Cl)cc(C(=O)Nc2ccc(C(=O)O)c(C)c2)cc1OC(C)C
Activity [1]: Not Active | Activity [2]: Non-Toxic | Activity [3]: Non-Toxic | Activity [4]: Non-Toxic | Activity [5]: Non-Toxic | Activity [6]: < 25% | Activity [7]: < 25% | Activity [8]: < 25% | Activity [9]: < 25% | Activity [10]: < 25% | Activity [11]: < 25% | Activity [12]: < 25% | Activity [13]: < 25% | Activity [14]: < 25% | Activity [15]: < 25% | Activity [16]: < 25% | Activity [17]: < 25% | Activity [18]: < 25% | Activity [19]: < 25% | Activity [20]: < 25% | Activity [21]: < 25% | Activity [22]: < 25% | Activity [23]: < 25% | Activity [24]: < 25% | Activity [25]: < 25% | Activity [26]: <= 25% | Activity [27]: < 25% | Activity [28]: < 25% | Activity [29]: < 25% | Activity [30]: < 25% | Activity [31]: < 25% | Activity [32]: < 25% | Activity [33]: < 25% | Activity [34]: < 25% | Activity [35]: < 25% | Activity [36]: < 25% | Activity [37]: < 25% | Activity [38]: < 25%
